Measurements as given in ChEMBL document CHEMBL2434863, “Synthesis and in vitro/in vivo antibacterial activity of oxazolidinones having thiocarbamate at C-5 on the A-ring and an amide- or urea-substituted [1,2,5]triazepane or [1,2,5]oxadiazepane as the C-ring” (Eur J Med Chem, 2013).

How the values were obtained:
Assay type in all cases: functional
[1] = tested on: Staphylococcus aureus; assay: Antibacterial activity against linezolid-resistant Staphylococcus aureus NRS271 assessed as growth inhibition by broth microdilution method
[2] = tested on: Staphylococcus aureus; assay: Antibacterial activity against Staphylococcus aureus Smith assessed as growth inhibition by broth microdilution method
[3] = tested on: Enterococcus faecalis; assay: Antibacterial activity against Enterococcus faecalis SR1004 clinical isolate assessed as growth inhibition by broth microdilution method
[4] = tested on: Staphylococcus aureus; assay: Antibacterial activity against Staphylococcus aureus SR20549 clinical isolate assessed as growth inhibition by broth microdilution method
[5] = tested on: Moraxella catarrhalis; assay: Antibacterial activity against Moraxella catarrhalis SR26840 clinical isolate assessed as growth inhibition by broth microdilution method
[6] = tested on: Haemophilus influenzae; assay: Antibacterial activity against Haemophilus influenzae SR27914 clinical isolate assessed as growth inhibition by broth microdilution method
[7] = tested on: Streptococcus pneumoniae; assay: Antibacterial activity against Streptococcus pneumoniae SR26207 clinical isolate assessed as growth inhibition by broth microdilution method
[8] = tested on: Enterococcus faecium; assay: Antibacterial activity against Enterococcus faecium SR7940 clinical isolate assessed as growth inhibition by broth microdilution method
[9] = tested on: Staphylococcus aureus; assay: Antibacterial activity against methicillin-resistant Staphylococcus aureus SR3637 infected in JCL/ICR mouse systemic infection model assessed as mortality administered as iv measured over 7 days; settings: 168 h
How it was run: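 Lethal systemic infection model in mice; test agents were given intravenously.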

[10] = tested on: Staphylococcus aureus; assay: Antibacterial activity against methicillin-resistant Staphylococcus aureus SR3637 assessed as growth inhibition by broth microdilution method

In the case of `CONC(=O)N1CCN(c2ccc(N3C[C@H](CNC(=S)OC)OC3=O)cc2F)CCN1`, the MIC [1] was 16 µg/mL, the MIC [2] was 1 µg/mL and the MIC [3] was 0.5 µg/mL. It also gave an MIC [4] of 1 µg/mL, an MIC [5] of 4 µg/mL and an MIC [6] of 16 µg/mL. The MIC [7] was 0.25 µg/mL and the MIC [8] was 0.5 µg/mL.

With `CONC(=O)N1CCN(c2c(F)cc(N3C[C@H](CNC(=S)OC)OC3=O)cc2F)CCN1` the MIC [1] was 4 µg/mL, the MIC [2] was 0.5 µg/mL and the MIC [3] was 0.5 µg/mL. For the same compound, the ED50 [9] was 3.05 mg/kg, the MIC [4] was 0.5 µg/mL and the MIC [5] was 2 µg/mL. It also gave an MIC [6] of 16 µg/mL, an MIC [10] of 0.5 µg/mL and an MIC [7] of 0.25 µg/mL. The MIC [8] was 0.25 µg/mL.

`CONC(=O)N1CCN(c2c(F)cc(N3C[C@H](CNC(=S)OC)OC3=O)cc2F)CCO1` showed an MIC [1] of 8 µg/mL, an MIC [2] of 1 µg/mL and an MIC [3] of 1 µg/mL. It also gave an MIC [4] of 0.5 µg/mL, an MIC [5] of 2 µg/mL and an MIC [6] of 16 µg/mL. The MIC [7] was 0.125 µg/mL and the MIC [8] was 0.5 µg/mL.

Compound `CC(=O)NC[C@H]1CN(c2ccc(-c3ccc(N4CCON(C(=O)CO)CC4)nc3)c(F)c2)C(=O)O1` has an MIC [1] of 8 µg/mL, an MIC [2] of 2 µg/mL and an MIC [3] of 1 µg/mL. It also gave an MIC [4] of 1 µg/mL, an MIC [5] of 16 µg/mL and an MIC [6] of 16 µg/mL. The MIC [7] was 0.125 µg/mL and the MIC [8] was 1 µg/mL.

Compound `O=C(CO)N1CCN(c2ccc(-c3ccc(N4C[C@H](Cn5ccnn5)OC4=O)cc3F)cn2)CCO1` has an MIC [1] of 8 µg/mL, an MIC [2] of 2 µg/mL and an MIC [3] of 2 µg/mL. The MIC [4] was 1 µg/mL, the MIC [5] was 8 µg/mL and the MIC [6] was 32 µg/mL. The MIC [7] was 0.25 µg/mL and the MIC [8] was 1 µg/mL.

Work on `NC(=O)N1CCN(c2c(F)cc(N3C[C@H](Cn4ccnn4)OC3=O)cc2F)CCO1` yielded an MIC [1] of 32 µg/mL, an MIC [2] of 2 µg/mL and an MIC [3] of 4 µg/mL. The MIC [4] was 1 µg/mL, the MIC [5] was 8 µg/mL and the MIC [6] was 16 µg/mL. The MIC [7] was 1 µg/mL and the MIC [8] was 4 µg/mL.

Compound `NC(=O)N1CCN(c2c(F)cc(N3C[C@H](CNc4ccon4)OC3=O)cc2F)CCN1` has an MIC [1] of 16 µg/mL, an MIC [2] of 1 µg/mL and an MIC [3] of 1 µg/mL. The MIC [4] was 0.5 µg/mL, the MIC [5] was 8 µg/mL and the MIC [6] was 16 µg/mL. It also gave an MIC [7] of 0.125 µg/mL and an MIC [8] of 1 µg/mL.

In the case of `CNC(=O)N1CCN(c2c(F)cc(N3C[C@H](CNC(=S)OC)OC3=O)cc2F)CCN1`, the MIC [1] was 2 µg/mL, the MIC [2] was 0.25 µg/mL and the MIC [3] was 0.25 µg/mL. For the same compound, the ED50 [9] was 3.17 mg/kg, the MIC [4] was 0.25 µg/mL and the MIC [5] was 1 µg/mL. The MIC [6] was 8 µg/mL, the MIC [10] was 0.25 µg/mL and the MIC [7] was ≤ 0.063 µg/mL. The MIC [8] was 0.25 µg/mL.

In the case of `CNC(=O)N1CCN(c2c(F)cc(N3C[C@H](CNC(=S)OC)OC3=O)cc2F)CCO1`, the MIC [1] was 4 µg/mL, the MIC [2] was 0.5 µg/mL and the MIC [3] was 1 µg/mL. It also gave an MIC [4] of 0.5 µg/mL, an MIC [5] of 2 µg/mL and an MIC [6] of 32 µg/mL. It also gave an MIC [7] of 0.125 µg/mL and an MIC [8] of 0.5 µg/mL.

`CNC(=O)N1CCN(c2c(F)cc(N3C[C@H](Cn4ccnn4)OC3=O)cc2F)CCO1` was tested, and the MIC [1] was 32 µg/mL, the MIC [2] was 8 µg/mL and the MIC [3] was 4 µg/mL. It also gave an MIC [4] of 2 µg/mL, an MIC [5] of 16 µg/mL and an MIC [6] of 32 µg/mL. The MIC [7] was 1 µg/mL and the MIC [8] was 2 µg/mL.

For `COC(=S)NC[C@H]1CN(c2ccc(N3CCNN(C(=O)NO)CC3)c(F)c2)C(=O)O1`, the MIC [1] was 16 µg/mL, the MIC [2] was 1 µg/mL and the MIC [3] was 1 µg/mL. The MIC [4] was 0.5 µg/mL, the MIC [5] was 4 µg/mL and the MIC [6] was 4 µg/mL. For the same compound, the MIC [7] was ≤ 0.063 µg/mL and the MIC [8] was 1 µg/mL.

With `O=C(NO)N1CCN(c2c(F)cc(N3C[C@H](Cn4ccnn4)OC3=O)cc2F)CCN1` the MIC [1] was 64 µg/mL, the MIC [2] was 4 µg/mL and the MIC [3] was 8 µg/mL. It also gave an MIC [4] of 2 µg/mL, an MIC [5] of 8 µg/mL and an MIC [6] of 16 µg/mL. It also gave an MIC [7] of 0.5 µg/mL and an MIC [8] of 8 µg/mL.

With `O=C(NO)N1CCN(c2c(F)cc(N3C[C@H](Cn4ccnn4)OC3=O)cc2F)CCO1` the MIC [1] was 64 µg/mL, the MIC [2] was 2 µg/mL and the MIC [3] was 4 µg/mL. It also gave an MIC [4] of 2 µg/mL, an MIC [5] of 8 µg/mL and an MIC [6] of 16 µg/mL. It also gave an MIC [7] of 0.5 µg/mL and an MIC [8] of 4 µg/mL.

`CC(=O)NC[C@H]1CN(c2cc(F)c(N3CCn4c(=O)c5cc(N)cnc5n4CC3)c(F)c2)C(=O)O1` was tested, and the MIC [1] was 8 µg/mL, the MIC [2] was 0.5 µg/mL and the MIC [3] was 2 µg/mL. It also gave an MIC [4] of 1 µg/mL, an MIC [5] of 8 µg/mL and an MIC [6] of 32 µg/mL. For the same compound, the MIC [7] was 0.25 µg/mL and the MIC [8] was 2 µg/mL.

Compound `Nc1cnc2c(c1)c(=O)n1n2CCN(c2c(F)cc(N3C[C@H](Cn4ccnn4)OC3=O)cc2F)CC1` has an MIC [1] of 16 µg/mL, an MIC [2] of 1 µg/mL and an MIC [3] of 2 µg/mL. The MIC [4] was 1 µg/mL, the MIC [5] was 16 µg/mL and the MIC [6] was 32 µg/mL. It also gave an MIC [7] of 0.25 µg/mL and an MIC [8] of 2 µg/mL.
